The record followed here is ChEMBL document CHEMBL1156265, “Furo[2,3-b]pyridine-based cannabinoid-1 receptor inverse agonists: synthesis and biological evaluation. Part 1” (Bioorg Med Chem Lett, 2010).

The nature of data set [1]: Drug level in rat brain at 1 mg/kg, iv after 4 hrs. Format: ADME, organism-based. On the set-up: dose 1 mg/kg, route intravenous. The conditions noted are these: read-out: Drug uptake.
Data set [2] relates to Rattus norvegicus. Nature of the data set: Reduction of body weight in DIO rat assessed as weight change at 1 mg/kg, po after 18 hrs. Format: functional. The gist of the method:
(§1)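 Acute study in diet-induced obese rats. A single oral dose was given and rats were monitored for 18 h. Food intake suppression and body weight change were measured relative to vehicle-treated controls.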

The target in a further data set is Cannabinoid receptor 2 (Homo sapiens, UniProt P34972). The data set is described as follows: Inhibition of human CB2 receptor.
Data set [3] concerns Rattus norvegicus. The data set is described as follows: Reduction of body weight in rat at 1 mg/kg, po after 13 days relative to control. The format is functional. Also on record: scale not given: the % may be the effect or the level left. The gist of the method: (§2)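 Chronic study in diet-induced obese rats with daily oral dosing at 1 mg/kg (for some compounds 0.1 and 0.3 mg/kg as well). Body weight change and cumulative food intake suppression were measured relative to vehicle. The 14-day study ended 18 h after the day-14 dose; one study ended on day 13.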

A short description of data set [4]: Metabolic stability in human liver microsomes assessed as compound remaining after 60 mins. The conditions noted are these: read-out: Activity. The format is ADME, Microsome. The gist of the method:
(§3)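 Liver microsomes (monkey, human, rat, dog) were incubated with compound for 60 min. The read-out was percent parent remaining over the incubation time course.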
Background: Liver microsomes are vesicles of endoplasmic reticulum, rich in cytochrome P450 enzymes.

Data set [5] can be described thus: Metabolic stability in rat bile assessed as total recovery at 2 mg/kg, iv after 5 days. The format is ADME, organism-based. On the set-up: dose 2 mg/kg, route intravenous. The conditions noted are these: in vivo, 120 h. The gist of the method:
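Radioactivity was collected in bile and urine for 120 h and expressed as percent of dose recovered.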

Data set [6] is described as follows: Bioavailability in rat. The format is ADME, organism-based. The conditions noted are these: in vivo.
Data set [7] relates to Rattus norvegicus. Nature of the data set: Suppression of food intake in DIO rat at 1 mg/kg, po relative to control. The format is functional. The gist of the method: as §1
In data set [8] the test system is Rattus norvegicus. Nature of the data set: Suppression of food intake in DIO rat at 1 mg/kg, po measured 18 hrs post dose on day 14 relative to control.
The nature of data set [9]: Ratio of drug level in brain to plasma in rat at 1 mg/kg, iv after 4 hrs. Also on record: dose 1 mg/kg, route intravenous. The format is ADME, organism-based.
The next data set deals with Cannabinoid receptor 1 (Homo sapiens, UniProt P21554). Nature of the data set: Inhibition of human CB1 receptor.
Data set [10] in a line: Plasma clearance in rat. Format: ADME, organism-based.
Data set [11] is described as follows: Bioavailability in dog. The format is ADME, organism-based, Canis lupus familiaris. The settings on record: in vivo. The gist of the method: (§4)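 PK in dog and rhesus macaque. Bioavailability, plasma clearance (mL/min/kg) and terminal half-life derived from plasma drug levels.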
A short description of data set [12]: Half life in rat. The format is ADME, organism-based. The conditions noted are these: in vivo.
Data set [13] deals with Rattus norvegicus. Nature of the data set: Reduction of body weight in DIO rat assessed as weight change at 1 mg/kg, po daily measured 18 hrs post dose on day 14. Format: functional. The gist of the method:
as §2

Data set [14] in a line: Half life in rhesus monkey. The format is ADME, organism-based, Macaca mulatta. The settings on record: in vivo. The gist of the method: as §4
The nature of data set [15]: Bioavailability in rhesus monkey. The format is ADME, organism-based, Macaca mulatta. The settings on record: in vivo. The gist of the method: as §4
The nature of data set [16]: Plasma clearance in rhesus monkey. Format: ADME, organism-based, Macaca mulatta. The gist of the method: as §4
The nature of data set [17]: Drug level in rat plasma at 1 mg/kg, iv after 4 hrs. The format is ADME, organism-based. Also on record: dose 1 mg/kg, route intravenous. The conditions noted are these: read-out: Drug uptake.
A short description of data set [18]: Lipophilicity, log D of the compound. The format is physicochemical. The conditions noted are these: HPLC, pH 7.3.
Data set [19] can be described thus: Plasma clearance in dog. The format is ADME, organism-based, Canis lupus familiaris. The gist of the method:
as §4

Data set [20] in a line: Half life in dog. Format: ADME, organism-based, Canis lupus familiaris. The settings on record: in vivo. The gist of the method:
as §4

Data set [21] is described as follows: Metabolic stability in monkey liver microsomes assessed as compound remaining after 60 mins. Format: ADME, Macaca fascicularis, Microsome. The settings on record: cynomolgus monkey, read-out: Activity. The gist of the method: as §3
Data set [22] can be described thus: Stability in phosphate buffer exposed to air assessed as degradation at pH 7.4 after 40 hrs. The format is physicochemical. The settings on record: read-out: Activity. The gist of the method: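 The compound was held in aqueous pH 7.4 phosphate buffer exposed to air for 40 h. The read-out was percent of material degraded to other products.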

Cannabinoid receptor 2, sequence (P34972 whole entry): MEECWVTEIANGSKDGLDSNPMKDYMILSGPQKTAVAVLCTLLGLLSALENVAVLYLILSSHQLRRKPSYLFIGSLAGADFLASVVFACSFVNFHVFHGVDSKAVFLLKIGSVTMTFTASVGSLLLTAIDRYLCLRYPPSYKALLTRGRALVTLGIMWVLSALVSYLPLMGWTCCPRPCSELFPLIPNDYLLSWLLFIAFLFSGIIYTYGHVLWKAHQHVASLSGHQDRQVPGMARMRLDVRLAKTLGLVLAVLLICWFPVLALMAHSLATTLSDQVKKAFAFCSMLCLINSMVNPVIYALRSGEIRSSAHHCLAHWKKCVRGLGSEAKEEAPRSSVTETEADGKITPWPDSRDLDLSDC
Cannabinoid receptor 1, sequence (P21554 whole entry): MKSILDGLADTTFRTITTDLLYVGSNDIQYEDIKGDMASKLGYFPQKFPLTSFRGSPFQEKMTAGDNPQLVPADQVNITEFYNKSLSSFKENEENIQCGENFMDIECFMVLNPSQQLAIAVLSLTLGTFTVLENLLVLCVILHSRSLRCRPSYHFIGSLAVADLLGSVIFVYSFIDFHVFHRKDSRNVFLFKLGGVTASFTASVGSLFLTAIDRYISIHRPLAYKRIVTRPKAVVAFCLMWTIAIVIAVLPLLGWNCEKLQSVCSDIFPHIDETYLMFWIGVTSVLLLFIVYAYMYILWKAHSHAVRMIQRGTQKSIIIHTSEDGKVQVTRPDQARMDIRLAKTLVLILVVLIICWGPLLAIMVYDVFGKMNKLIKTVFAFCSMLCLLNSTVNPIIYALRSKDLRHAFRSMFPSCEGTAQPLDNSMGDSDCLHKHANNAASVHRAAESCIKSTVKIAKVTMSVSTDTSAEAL

As usually defined, the IC50 is the concentration at which inhibition is half-maximal. For orientation: bioavailability means the share of a dose that reaches the circulation, judged against a reference dose that is usually intravenous. In general, Kp refers to tissue or fluid exposure divided by exposure in the circulation. One may read the clearance as a measure of how efficiently the substance is removed, as volume per time. Broadly, the half-life is how long it takes for the measured level to halve. By logD is commonly meant lipophilicity at a set pH, counting ionised and neutral species. Regarding `CC(C)(C)C(=O)c1oc2nc(-c3ccc(Cl)cc3Cl)c(-c3ccc(Cl)cc3)cc2c1N`, the concentration at 4 h in data set [1] and in [17] was 220 nM each time. In addition, the Activity in the data set with Rattus norvegicus [2] was -5 g; in the data set on Rattus norvegicus [3], 5.3%; in [5] it was 41%; with Rattus norvegicus [7] it was 53%; in the data set on Rattus norvegicus [8], 19%; in the data set with Rattus norvegicus [13], -3 g. Moreover, the results for the concentration for half-maximal inhibition (IC50) against Cannabinoid receptor 2 and against Cannabinoid receptor 1 were 440 nM and 5.5 nM, respectively. Besides, the remaining at 1 h in data set [4] came to 100%; in [21], 25%. Further, the bioavailability was determined as 59% in [6], 63% in data set [11] and 11% in [15]. In addition, in data set [9], the Kp at 4 h was determined as 1. Also, the results for the clearance in data set [10], in [16] and in data set [19] were 5.6 mL/min/kg, 29 mL/min/kg and 7.3 mL/min/kg, respectively. For the same molecule, the results for the half-life in [12], in [14] and in data set [20] were 4.2 h, 2.4 h and 7.9 h, respectively. In data set [18], this molecule displayed a logD of 6.7. Further, the degraded at 40 h in [22] came out at 40%.
